# Tn6 DDE FP: disrupts Tn6 cyclic peptide binding to fibrin D-Dimer-E complex. P02675. inhibition, % at 8.3 µM. 0.21% of 370,000 active. AID 720509. Fibrin DD(E) TRITC-Tn6 fluorescence polarization displacement;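 active = inhibition above a per-campaign cutoff: mean of compounds within control limits plus 3 SD, cut at about 15% in these data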;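 note: 0% = median of all compound wells on the plate and 100% = blocking peptide control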
# Target sequence (P02675 whole entry, looked up): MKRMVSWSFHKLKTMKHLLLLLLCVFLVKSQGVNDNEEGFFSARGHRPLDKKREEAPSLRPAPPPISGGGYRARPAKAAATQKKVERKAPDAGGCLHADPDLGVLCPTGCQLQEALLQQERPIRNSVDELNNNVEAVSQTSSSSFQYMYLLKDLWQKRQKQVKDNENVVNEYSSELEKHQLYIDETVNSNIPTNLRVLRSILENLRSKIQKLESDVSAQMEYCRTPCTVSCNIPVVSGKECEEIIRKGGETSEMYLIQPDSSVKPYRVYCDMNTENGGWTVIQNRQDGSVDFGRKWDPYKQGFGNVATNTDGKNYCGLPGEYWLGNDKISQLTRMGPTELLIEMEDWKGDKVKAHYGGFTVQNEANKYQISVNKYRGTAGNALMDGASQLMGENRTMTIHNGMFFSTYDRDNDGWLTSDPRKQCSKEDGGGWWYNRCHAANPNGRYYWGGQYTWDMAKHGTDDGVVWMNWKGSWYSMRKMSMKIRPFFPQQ
# MT1-MMP act inh: blocks activation of human MT1-MMP. P50281. HT1080 RFP-PRO-GFP cells, GFP/RFP ratio fluorescence, overnight; percent of plate control window, DMSO zero. GFP/RFP ratio change, % at 20 µM. 0.061% of 360,000 active. AID 651647;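 active = GFP/RFP ratio change of at least 30% with cell ATP level not reduced by more than half and red fluorescence within 50% of control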
#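 Assay system: HT1080 cells carrying an RFP-PRO-GFP reporter | Dosing: Single dose of 20 µM compound, 1% DMSO final | Incubation: Cells overnight before dosing, compound overnight, 37 °C, 5% CO2 | Evaluation: GFP/RFP fluorescence ratio | Control set: DMSO and RFP-L50D-GFP cell wells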
# Tn7 DDE FP: DD(E)-Tn7 binding inhibition, primary FP screen. FP displacement of FITC-Tn7 peptide from fibrin DD(E); 0% = median of compound wells per plate. inhibition, % at 8.3 µM. P02675. 0.13% of 370,000 active;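 active = inhibition above the mean of compounds falling within the control limits plus 3 SD of them, cut at about 14% in these data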;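 note: 0% = plate median of compound wells and 100% = 10 µM Aha-Tn7 peptide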
#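 Assay system: human fibrin DD(E). Input: DD(E) 2 µM final. Medium: Tris buffer with calcium and detergent, pH 7.8. Compound dosing: single point at 8.3 µM. Timing: 10 min plus 3 h, room temperature. Technique: fluorescence polarization of the labelled Tn7 tracer. Read-out: percent inhibition. Replicates: singlicate testing.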
# SKN-1 block: C. elegans SKN-1 inhibition. C. elegans VP596 Pgst-4::GFP/RFP ratio, acrylamide-induced, 24 h. inhibition, % at 21.8 µM. 0.49% of 360,000 active. AID 624304;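 active = interference check ratio from 0.5 to 1.5 plus GFP to RFP signal ratio inhibition reaching or exceeding a fixed threshold, cut at about 30% in these data, passing the limit was not always enough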
# KLK7 zymogen act: proKLK7 (human) activation, primary screen | 0.9% of 370,000 active | purified proKLK7, EDANS-DABCYL substrate fluorescence; 100% is mature enzyme control, 0% vehicle | activation, % at 7 µM | AID 652039 | P49862;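 active = activation above the mean of all tested compounds plus 3 SD, computed per campaign excluding outliers beyond control limits, cut at about 13% in these data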
# Neddylation inh: inhibitors of human cullin neddylation; AID 651699; P61081+Q13564; 0.58% of 360,000 active; calls only at 25 µM; TR-FRET cullin neddylation, biochemical; in the data active = inhibition above about 36%
# proKLK7 act conf: proKLK7 activation, confirmation. shares compounds with KLK7 zymogen act. purified proKLK7, EDANS-DABCYL substrate fluorescence; scaled: vehicle 0, mature enzyme 100. activation, % at 7 µM. 68% of 3,200 active. AID 686949;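 active = activation, as change over the incubation, above the mean of all tested compounds plus 3 SD, cut at about 13% in these data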
# EDANS interfere: fluorescence interference counter-screen for KLK7 activators; shares compounds with KLK7 zymogen act; EDANS-DABCYL substrate fluorescence interference, no enzyme, 4 h; solvent 0%, active enzyme control 100%; activation, % at 7 µM; 80% of 3,200 active; AID 686952;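 active = activation above the all-compound mean plus 3 SD, ignoring values outside control-based bounds, cut at about 4.8% in these data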;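 note: value is the 4 h activation minus the activation read at time zero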
# An asterisk follows results filed as active; i = inactive; . = no result given; + = active, no number. Most compounds without a hit are left out; they make up all but 2.2% or so of the library.
SMILES,Tn6 DDE FP,MT1-MMP act inh,Tn7 DDE FP,SKN-1 block,KLK7 zymogen act,Neddylation inh,proKLK7 act conf,EDANS interfere
CCc1cc2c(=O)c(-c3ccc4c(c3)OCCO4)coc2cc1OS(C)(=O)=O,4,-1,-5,3,-1,i,.,.
O=C(CSc1nc2ccsc2c(=O)n1Cc1ccc(C(=O)O)cc1)NCc1ccco1,-1,-2,5,4,0,i,.,.
O=C(Cc1cc(=O)oc2cc(O)ccc12)N[C@@H](Cc1c[nH]c2ccccc12)C(=O)O,-3,-1,-1,12,16*,.,91*,90*
CCC(=O)N1c2ccc(S(=O)(=O)CCC(=O)NC3CCCC3)cc2CC1C (stereo not drawn),1,-1,5,-2,0,i,.,.
COc1ccc(C(=O)Nc2cccnc2)cc1,-1,4,-2,-3,-1,i,.,.
CNC(=S)NNC(=O)c1cccn(Cc2ccc(Cl)cc2Cl)c1=O,12,.,4,.,15*,.,30*,42*
CNC(=O)NC(=O)C(C)OC(=O)c1c2c(nc3ccccc13)/C(=C/c1cccs1)CC2 (stereo not drawn),3,-15,0,12,50*,+,85*,73*
Cc1cccc(C(=O)Nc2nc(C)c(C(=O)Nc3ccc4c(c3)CCC4)s2)c1,-11,-4,-9,6,-4,i,.,.
O=c1cc(O)c2ccc(O)cc2o1,2,-7,6,9,6,i,.,.
CCOc1cc(C2C3=C(CCCC3=O)Nc3nc(C(=O)OC)nn32)ccc1OC (stereo not drawn),-5,5,-6,6,2,i,.,.
Cc1ccc(C(=O)N2CCc3cc4c(cc3C2C)OCCCO4)cc1 (stereo not drawn),4,-1,5,8,13*,i,6,6.7*
O=C(Nc1cccnc1)c1coc(=O)c2ccccc12,-5,-1,-3,-15,460*,i,355*,343*
C=CCn1c(-c2cccs2)nc2nc3ccccc3nc21,0,-1,-3,8,22*,.,70*,82*
CCOC(=O)c1cnn2c(C)cc(-c3ccc(F)cc3)nc12,3,-3,2,5,26*,.,-4,17*
CCN1C(=O)c2cccc3c(S(=O)(=O)NCCc4c[nH]c5ccccc45)ccc1c23,-2,2,3,16,15*,i,37*,55*
CC(C)[C@H](NC(=O)OC(C)(C)C)C(=O)NCC1CCC(C(=O)N[C@@H](Cc2ccccc2)C(=O)O)CC1 (stereo partly drawn),-5,1,2,-8,0,i,.,.
O=C(Nc1cccnc1)c1ccccc1O,6,2,13,-9,0,i,.,.
CCc1cc(=O)oc2c3c(cc(OCC(=O)NCCCCCC(=O)O)c12)OC(C)(C)CC3,0,4,4,12,30*,.,57*,64*
COC(=O)c1cc2c(ccc3ccccc32)oc1=O,1,5,-9,-1,65*,.,67*,74*
COc1cc2c(C#N)c(N3CCOCC3)nc(N)c2c(N)n1,-5,-9,-3,6,22*,i,21*,23*
COC(=O)Oc1ccc(/C=N/NC(=O)CN(c2ccccc2Br)S(C)(=O)=O)cc1OC,-6,1,-5,7,1,i,.,.
COCCn1c(=NC(=O)c2ccc(S(=O)(=O)N3CCc4ccccc4C3)cc2)sc2cc(S(N)(=O)=O)ccc21,2,-5,6,5,305*,i,63*,80*
Cc1cccc(C(=O)Nc2ccccc2C(=O)OCC(=O)Nc2ccc(C#N)cc2)c1,2,2,-11,9,17*,i,0,-1
COC(=O)c1ccc2c(CCO)c[nH]c2c1,-4,1,-6,-9,16*,.,7,12*
CC(NCc1ccccc1)C1COc2ccccc2O1 (stereo not drawn),-1,1,0,-4,0,i,.,.
SMILES,Tn6 DDE FP,MT1-MMP act inh,Tn7 DDE FP,SKN-1 block,KLK7 zymogen act,Neddylation inh,proKLK7 act conf,EDANS interfere
O=C(Nc1ccccc1Cl)c1cc(C2CCCN(C(=O)C3CCCCC3)C2)on1 (stereo not drawn),-2,-6,7,3,1,i,.,.
Cc1cc2c(nc1C)CCCN2Cc1ccccn1,7,.,7,.,15*,.,-4,-7
O=C(N/N=C/c1sc(=O)[nH]c1-[n+]1ccccc1)c1ccccc1[O-],-3,-4,-3,-9,1,i,.,.
N#Cc1ccccc1NC(=S)NC(=O)c1cccs1,-2,-2,2,7,14*,i,14*,16*
CC1CN(S(=O)(=O)c2cccc(C(=O)NCc3ccc4c(c3)OCO4)c2)CC(C)O1 (stereo not drawn),5,4,-2,-19,1,i,.,.
Cc1ccccc1Nc1ncnc2c1cnn2-c1ccccc1,1,-7,6,-1,0,i,.,.
CCC(CC)COC(=O)C1=C(C)NC(=O)NC1c1ccc(OC)cc1 (stereo not drawn),-6,4,-3,9,1,i,.,.
CCCC1NC(C(=O)O)Cc2c1[nH]c1ccccc21 (stereo not drawn),-3,-3,-2,-1,13*,.,8,7.6*
O=C(O)C1(P(=O)(c2ccccc2)c2ccccc2)CCCC1,-5,-2,5,1,0,i,.,.
COC(=O)[C@]12C[C@H](CC(=O)NCCC(C)C)C(=O)N(Cc3cccc4ccccc34)C1=C[C@H](COCc1ccccc1)O[C@@H]2C,-2,.,-1,.,0,.,.,.
Cc1ccccc1N(CC(=O)NC1CCCC1)C(=O)C1(C)CC(=O)N=C2C=CC(Cl)=CN21 (stereo not drawn),3,-1,-4,26,16*,.,33*,39*
O=C(CCc1ccccc1)N1CCN(CCO)CC1,3,1,1,4,1,i,.,.
COc1ccc(C2C3=C(CCCC3=O)Nc3nc(C(F)(F)F)nn32)c(OC)c1OC (stereo not drawn),4,-3,3,-3,23*,i,38*,36*
CCc1cc2c(nc1CC)CCCN2CCOC,-2,.,5,.,29*,.,-10,-10
O=C(Nc1ccc(-c2cnco2)cc1)c1ccc(F)cc1F,-3,4,11,6,1,i,.,.
CC(C)OC(=O)CC(=O)CSc1nc2c(cc1C#N)CCC2,-2,-7,2,-13,22*,.,90*,92*
CC(C)C(=O)Nc1sc2c(c1-c1nc3ccccc3[nH]1)CCCC2,1,-8,1,8,496*,.,-8,4.7*

# Bioassay records deposited in PubChem by several laboratories.
